Screening data: PubChem BioAssay, The Scripps Research Institute Molecular Screening Center
CHO parental Ca: ATP-evoked calcium signal inhibitors, parental CHO, primary screen, counter-screen for OX1R antagonist project, cell-based, fluorescence, Fluo-8 calcium dye | 330,000 tested, 0.63% active | AID 463079, 2010 | parental CHO-K1, ATP-induced calcium, Fluo-8 fluorescence | inhibition, % at 5.6 µM;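 active means inhibition above that plate's mean sample inhibition plus 3 SD, cut at about 26% in these data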;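 further: 0% = ATP-challenged DMSO wells and 100% = DMSO wells without ATP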
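Measured by: calcium-sensitive Fluo-8 fluorescence / Test system: CHO parental line / Controls: ATP-challenged DMSO wells low, unchallenged DMSO wells high / Measure: % inhibition / Compound: single nominal dose of 5.6 µM per compound / Replicates: single well per compound, no replicates / Reagent: ATP as calcium-mobilizing challenge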
OX1R antag-1: OX1R (HCRTR1) antagonists, primary screen, fluorescence, CHO/OX1R cells, Fluo-8 calcium, orexin A; Orexin/Hypocretin receptor type 1 (Homo sapiens), O43613; Fluo-8 calcium fluorescence; inhibition, % at 5 µM; 330,000 tested, 0.43% active; AID 434989, 2010;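 active means inhibition above its plate's threshold, mean inhibition of all tested compounds on the plate plus 3 SD, cut at about 37% in these data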;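 further: 0% = orexin A challenge wells and 100% = SB-334867-A antagonist wells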
TAAR1 agonist: human TAAR1 agonists, primary screen, Fluo-8 calcium fluorescence, CHO RD-HGA16 cells; vehicle wells 0%, saturating PEA agonist 100%; activation, % at 3 µM; 360,000 tested, 0.99% active;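 active means activation above the mean activation of all test compounds in the run plus 3 SD, cut at about 38% in these data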
Target sequence (Q96RJ0 whole entry, looked up): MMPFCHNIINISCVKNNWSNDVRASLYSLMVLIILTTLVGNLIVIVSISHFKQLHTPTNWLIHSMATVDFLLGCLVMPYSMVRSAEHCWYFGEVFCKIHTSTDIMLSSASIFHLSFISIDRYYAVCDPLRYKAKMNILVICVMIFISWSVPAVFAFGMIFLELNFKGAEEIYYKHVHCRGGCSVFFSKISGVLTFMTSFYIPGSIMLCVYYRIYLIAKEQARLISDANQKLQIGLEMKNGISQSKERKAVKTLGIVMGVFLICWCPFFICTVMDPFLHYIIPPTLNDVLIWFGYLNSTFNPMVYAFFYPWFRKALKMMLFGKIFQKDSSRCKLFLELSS
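Benchmarks: low control DMSO, high control PEA (EC100); System: CHO RD-HGA16 cells carrying human TAAR1 plus Gα16; Detection: Fluo-8 fluorescence, 5 s baseline then 140 s kinetic read; Schedule: 17-24 h plating, Fluo-8 75 min 37 °C, 30 min RT; Read-out basis: % activation from peak over basal fluorescence ratio, DMSO-to-PEA scaled.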
OX1R antag-2: antagonists of human orexin 1 receptor (OX1R). AID 485270, 2010. 330,000 tested, 1.8% active. OX1R-expressing cells, FRET antagonist read-out. inhibition, % at 6.6 µM; in the data active means inhibition mostly above about 38%, no sharp cut-off; inactive means mostly below about 40%;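 further: 0% = agonist challenge alone and 100% = reference antagonist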
GalR3 antag: GalR3 antagonists in HEK293 cells, primary screen, cell-based, fluorescence readout. Galanin receptor type 3 (Homo sapiens), O60755. HEK293 GalR3-CNG cAMP membrane potential fluorescence; galR3 body fused to GalR1 C-terminus. inhibition, % at 3 µM. 360,000 tested, 0.44% active;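 active means inhibition above the screen-wide average plus 3 SD, cut at about 13% in these data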;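 further: forskolin and galanin both at EC90 stimulate the cells; cAMP rise reported by CNG channel membrane potential dye signal; 0% = forskolin plus galanin with DMSO and 100% = forskolin alone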
Target sequence (O60755 1-299 limits assumed): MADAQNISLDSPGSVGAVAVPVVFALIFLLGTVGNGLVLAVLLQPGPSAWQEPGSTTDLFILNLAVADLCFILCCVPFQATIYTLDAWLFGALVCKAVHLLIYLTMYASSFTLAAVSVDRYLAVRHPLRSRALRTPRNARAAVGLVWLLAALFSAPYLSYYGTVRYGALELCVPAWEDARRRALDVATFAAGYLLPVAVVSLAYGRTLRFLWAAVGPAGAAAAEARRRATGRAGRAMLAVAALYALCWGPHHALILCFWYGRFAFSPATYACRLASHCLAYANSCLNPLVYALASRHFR
TAAR1 antagonist: human TAAR1 antagonists, primary screen, Fluo-8 calcium fluorescence, CHO RD-HGA16 cells; 360,000 tested, 1.5% active; antagonist; AID 624466, 2012; inhibition, % at 3 µM;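 active means inhibition above a per-plate cutoff, the mean inhibition of test compounds on that plate plus 3 SD, cut at about 49% in these data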;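 further: 0% = DMSO plus EC80 beta-PEA response and 100% = DMSO alone without agonist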
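Test system – hTAAR1-expressing CHO RD-HGA16 cells, Gα16-coupled · Reagent – β-PEA at EC80 concentration, post-compound challenge · Compound dosing – 3 µM, single point · Timing – 140 s kinetic read after compound, 140 s after agonist · Detection – Fluo-8 intracellular calcium dye fluorescence, real-time kinetic reads · Control set – DMSO and EC80 PEA controls · Repeats – n of 1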
TAAR1 nonsel count: nonselective antagonists in TAAR1 counter-screen cells, counter-screen for hTAAR1 antagonist project, cell-based, fluorescence, calcium; shares compounds with TAAR1 antagonist; counterscreen cell line, antagonist mode; inhibition, % at 3 µM; 2,400 tested, 77% active; AID 651780, 2012; in the data active means inhibition above about 22%;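 further: CHO-Ga16 host cells stimulated with ATP at an EC80 level; 0% = agonist EC80 plus vehicle and 100% = vehicle without agonist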
TAAR1 ant conf: human TAAR1 antagonists, retest of hits, confirmation, cell-based, fluorescence; TAAR1-expressing cells, fluorescence antagonist read-out; 2,400 tested, 40% active; shares compounds with TAAR1 antagonist; inhibition, % at 3 µM; in the data active means inhibition above about 49%;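 further: CHO-Ga16 host cells challenged with agonist PEA near its EC80; 0% = agonist at EC80 plus vehicle and 100% = vehicle with no agonist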
Ga16 nonsel ag: calcium activation in Ga16-expressing cells, counter-screen for TAAR1 antagonist project, cell-based, fluorescence | shares compounds with TAAR1 antagonist | 2,400 tested, 18% active | activation, % at 3 µM | AID 651953, 2012 | agonist counterscreen; in the data active means activation above about 12%;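 further: 0% = vehicle wells and 100% = saturating stimulus response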
TAAR1 ag counter: TAAR1 activation by candidate antagonists – cell-based, fluorescence, counter-screen for TAAR1 antagonist project. shares compounds with TAAR1 antagonist. hTAAR1 cell line, agonist mode. activation, % at 3 µM. 2,400 tested, 2% active; in the data active means activation above about 37%;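 further: CHO cells stably expressing TAAR1 with calcium dye readout; 0% = DMSO vehicle and 100% = full agonist response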
* marks the source's active call; other numbers are inactive results; / = no result given. Hits are enriched below; roughly 4.3% of the tested compounds scored in any of these assays.

SMILES	CHO parental Ca	OX1R antag-1	TAAR1 agonist	OX1R antag-2	GalR3 antag	TAAR1 antagonist	TAAR1 nonsel count	TAAR1 ant conf	Ga16 nonsel ag	TAAR1 ag counter
COc1cccc(N2CCN(C(=O)CCCCCNc3nc(=S)[nH]c4ccccc34)CC2)c1	-13	-32	11	18	-4	59*	19	37	8	11
CCOc1ccc(Br)cc1CC(=O)O	-24	-15	5	17	1	-1	/	/	/	/
O=C1NC2(CCCCCC2)C(=O)N1Cc1cccc([N+](=O)[O-])c1	3	-7	-2	8	-9	101*	0	5	1	5
Cn1c(C(=O)Nc2ccc3c(c2)OCCO3)cc2c(=O)n(C)c3ccccc3c21	-19	-30	3	35	3	52*	10	35	8	13
Cc1noc(C)c1COc1ccc(C(=O)OCC(=O)Nc2cccc(S(=O)(=O)N3CCOCC3)c2)cc1	-6	-3	13	18	2	8	/	/	/	/
Cc1nn(CCc2nn[nH]n2)c2nc(-c3ccc(Br)cc3)cc(C(F)(F)F)c12	-2	-17	2	6	-2	71*	16	33	2	-4
CC(C)c1ccc(N=Cc2c(O)c3ccccc3oc2=O)cc1	-20	-21	4	20	-9	13	/	/	/	/
COc1ccc(CNC(=O)C2(C)Cc3c(-c4ccc5c(c4)OCO5)ccnc3O2)cc1OC (configuration not stated)	/	/	-2	/	2	-27	/	/	/	/
CCOC1=C2CN(S(=O)(=O)c3ccc(C)cc3)C(c3cccc(Cl)c3)CC2N(S(=O)(=O)c2ccc(Cl)cc2)C(c2ccccc2)C1 (configuration not stated)	/	/	0	/	-8	-17	/	/	/	/
Cc1ccc(OCC(=O)NNc2c3ccccc3nc3ccccc23)cc1	-21	-3	7	53	-6	70*	33*	49*	7	6
Cc1cc(C)n2ncc(/C(N)=N/OC(=O)Nc3ccc(Cl)cc3)c2n1	-21	8	6	9	-4	14	/	/	/	/
CCOC(=O)C1=C(COC(=O)Cc2ccc(Br)cc2)NC(=O)NC1C (configuration not stated)	-13	-1	9	14	-2	69*	25*	39	7	4
COc1cc(C)ccc1NC(=O)Cc1csc(NC(=O)Nc2ccccc2OC)n1	-5	-26	11	25	-4	66*	34*	53*	9	10
CNC(=S)N=Nc1c(O)[nH]c2ccccc12	1	-15	1	17	1	5	/	/	/	/
Cc1cc(/C=C(\C#N)C(=O)NCc2cccs2)c(C)n1-c1ccccc1F	-14	-3	2	38	-6	69*	17	61*	2	4
Cc1cc2c(cc1C)-n1nnnc1C(N1CCN(c3ncccc3C#N)CC1)C(=O)N2 (configuration not stated)	/	/	15	/	-6	-5	/	/	/	/
COC(=O)c1cc(NC(=O)COC(=O)C2COc3ccccc3O2)cc(C(=O)OC)c1 (configuration not stated)	5	5	9	6	-4	72*	26*	42	8	4
CN(C)S(=O)(=O)n1cc(/C=C(\NC(=O)c2ccccc2F)C(=O)N2CCCC2)c2ccccc21	-22	-6	3	12	-5	-18	/	/	/	/
CCOc1ccc(OCC)c(NC(=O)Nc2ccc3c(c2)N(C)C(=O)CS3)c1	-17	-28	4	16	4	56*	22*	28	5	0
CCC1CN(C(=O)N2CCC(C(=O)NCc3cc(OC)c(OC)c(OC)c3)CC2)c2ccccc2O1 (configuration not stated)	-16	-40	4	10	-8	-2	/	/	/	/
C=Cc1cc2c(cc1O)CCC1C2CCC2(C)C(O)CCC12 (configuration not stated)	/	/	8	/	-4	58*	23*	44	9	7
CC(C)(C)OC(=O)CNC(=O)c1nc[nH]c1C(=O)NCc1ccc(CNC(=O)OC(C)(C)C)cc1	4	-3	18	9	0	70*	41*	54*	16*	17
CCCc1cc(C(=O)Nc2ccc(C(=O)c3ccc(C)cc3)cc2)n(C)n1	-2	1	-1	6	-3	64*	29*	49*	3	-2
O=C1N[C@H](Cc2ccccc2)COC(=O)[C@H](Cc2ccc(F)cc2)C/C=C\C[C@@H]1CC(=O)N(CCO)Cc1ccccc1	-23	-3	35	5	0	54*	32*	49*	12*	17
NC(=O)c1ccc(OCC(=O)N2CCNC2=O)cc1	-5	-11	1	3	-4	-4	/	/	/	/
NC(=O)c1nsc(C(=O)N(Cc2ccco2)C(C(=O)NC2CCCC2)c2ccc(O)cc2)c1N (configuration not stated)	/	/	9	/	-3	53*	22*	45	7	7
CCOC(=O)c1[nH]c2ccc(OC)cc2c1NC(=O)CN1CCc2ccccc2C1	-7	-19	17	13	5	60*	23*	51*	11	23
COc1ccc(C(=O)Nc2c(O)ccc3ccccc23)cc1OC	-34	-22	2	21	0	15	/	/	/	/
O=C(CN1c2ccccc2Sc2ccccc21)NNC(=O)Nc1cccc(Cl)c1	-6	-19	1	14	0	58*	13	37	0	2
COc1cccc(NC(=O)C2(C)CCN2C(=O)CC2CCCC2)c1 (configuration not stated)	/	/	4	/	-7	-1	/	/	/	/
